# Source: PubChem BioAssay (several laboratories)
# Arbovirus inh = antivirals against arbovirus infection | 200,000 tested, 0.37% active | AID 1251 | arbovirus infection cell-based antiviral screen | inhibition, % at 10 µM; in the data active means inhibition above about 30%
# Insulin prom inh = TRM-6 insulin promoter activity inhibition; TRM-6 cells, insulin promoter-eGFP reporter, imaging; reporter expression induced with tamoxifen; inhibition, % at 2 µM; 130,000 tested, 0.9% active; AID 1273;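 active means inhibition above the mean plus 3 SD, with well images judged a real hit on visual review, cut at about 60% in these data, passing the limit was not always enough; inconclusive means inhibition over the cutoff but images rejected on review; inactive means inhibition not above the cutoff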
# RBBP9 inh = human RBBP9 hydrolase inhibition. O75884. recombinant RBBP9, FP-Rh probe fluorescence polarization. inhibition, % at 7.94 µM. 220,000 tested, 0.2% active;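 active means inhibition above the campaign mean of all tested compounds plus 3 SD, cut at about 14% in these data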;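 further: plate controls were DMSO wells with RBBP9 for no effect and wells lacking RBBP9 protein for full effect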
# Target sequence (O75884 whole entry, looked up): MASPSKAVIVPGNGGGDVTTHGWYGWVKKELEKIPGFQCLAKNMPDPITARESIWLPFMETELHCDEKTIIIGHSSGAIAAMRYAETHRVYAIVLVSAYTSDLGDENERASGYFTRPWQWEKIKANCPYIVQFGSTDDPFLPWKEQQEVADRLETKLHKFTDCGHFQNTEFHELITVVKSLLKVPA
#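 Test system: recombinant human RBBP9. Quantity: 2.5 µM RBBP9 dispensing solution, before mixing. Detection: FP readout at 525/598 nm. Reagent: Serine-hydrolase probe FP-Rh, 375 nM pre-mixing. Measure: % inhibition. Control set: DMSO-treated enzyme wells and wells lacking RBBP9. Buffer or medium: Tris-NaCl-Pluronic buffer, pH 8.0. Times: preincubation 30 min plus labeling 45 min at 25 °C.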
# Autophagy HCS = autophagy modulation, high-content screen; MEF GFP-LC3 puncta imaging; test concentration mostly 10 µM; calls only at 10 µM (by protocol); 190,000 tested, 0.98% active;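 active means percentage of spot-positive cells more than 3 SD above its plate mean, without a fluorescence outlier flag or 80% toxicity; inconclusive means no clear call, values can overlap the other calls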;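 further: spot-positive cell cutoff set from DMSO-treated cells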
# Insulin prom up = MIN6 insulin promoter up-regulation; MIN6 insulin promoter-GFP reporter, high-content imaging; stronger effect = higher value; z-score at 5 µM; 190,000 tested, 0.3% active; AID 1625;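 active means z-score above 3 at 5 µM with at least 500 cells counted in the well; inconclusive means wells under 500 cells, flagged as cytotoxic or low count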
# PKD1 inh = blocks activity of human protein kinase D1 | Q15139 | PKD1 kinase fluorescence polarization assay | inhibition, % (test concentration not listed) | 200,000 tested, 0.056% active | AID 797; in the data active means inhibition above about 50%
# * hit, by the source's call; i = inactive; ? = inconclusive; · = no result given; + = active, no number; ! = repeats disagree. This is a sample that favours compounds with a hit; in the whole collection about 2.1% have one here.
SMILES,Arbovirus inh,Insulin prom inh,RBBP9 inh,Autophagy HCS,Insulin prom up,PKD1 inh
CCCN1C(=O)NC2(O)C(=O)c3ccccc3C12O (stereo not given),3.5,·,0.6,i,1.09,-3.8
COc1ccc(N2CCN(c3ncnc4c3[nH]c3ccccc34)CC2)cc1,-8.2,·,2.1,i,0.73,5.0
O=C(Nc1ccn(Cc2ccc(Cl)cc2)n1)c1ccc2c(c1)OCO2,-25.5,76.9*,-9.3,i,0.22,-4.3
Cc1ccc(-c2nn3c(C)nnc3c3ccccc23)cc1S(=O)(=O)NC(C)(C)CO,-11.0,·,-2.5,i,-0.11,-6.7
CCOC(=O)c1ccc(N/C=C\C(=O)c2cccc(OC)c2)cc1,-26.8,-10.8,-0.7,i,-0.07,2.1
Nc1nc(SCC(=O)N2CCc3ccccc3C2)[nH]c(=O)c1-c1ccccc1,1.6,75.0*,-4.3,i,-0.38,-1.8
N=c1c2c(-c3ccccc3)c(-c3ccccc3)n(Cc3ccco3)c2ncn1CCCn1ccnc1,-41.6,-84.6,-1.9,i,?,-0.3
Cn1c(Cc2ccccc2)nnc1SCC(=O)c1ccc(Br)s1,-2.0,95.5*,-1.4,i,0.36,0.5
CCCC(=O)Nc1nnc(COC)s1,1.0,89.5*,2.2,i,0.35,1.9
CCOc1ccc(NC(=O)c2ccc(CC)s2)c([N+](=O)[O-])c1,0.0,·,-0.3,i,-0.11,-0.5
CC(C)(C)C(=O)NC1=NN(c2c(Cl)cc(Cl)cc2Cl)C(=O)C1,-5.0,-6.7,2.2,i,1.58,-0.9
CSc1cccc(NC(=O)COc2cccc3ccccc23)c1,-11.2,73.0*,4.2,i,-0.59,-0.5
CCOCCCNC(=O)c1cc2c(-c3ccc(Cl)cc3)nn(C)c2s1,-3.9,·,-13.6,i,-1.03,-17.8
c1ccc2[nH]c(-c3ccnc4ccccc34)nc2c1,-1.8,85.7*!,-11.9,i,0.24,-11.3
Cc1ccc(S(=O)(=O)C(C#N)=C2N(C)c3ccccc3N2C)cc1,2.0,·,-1.9,+,-0.44,-4.0
COc1ccc(CNC(=O)Cn2ncn3cccc3c2=O)cc1,8.7,-27.3,-8.6,i,0.29,-2.9
CCOC(=O)Nc1ccc2c(c1)N(C(=O)CCN1CCN(CCO)CC1)c1ccccc1S2,·,89.2*,2.4,i,·,-9.9
Cc1ccc(S(=O)(=O)CCC(=O)O)cc1C,-3.0,-393.8,-0.8,i,·,-0.4
O=c1c2ccccc2[nH]c(=S)n1Cc1cccnc1,4.2,52.2,3.4,i,-0.33,-5.4
COCn1c(-c2ccc(OC)cc2)nc2ccccc21,-5.7,92.3*,-10.0,i,0.07,-4.4
COc1ccc(C2OCC3(CO2)SC(=O)NC3=O)cc1 (stereo not given),7.6,73.3*,-9.8,i,·,-17.8
C/C(=N/NC(=O)c1cccs1)c1cccs1,·,·,-9.8,·,·,·
O=[N+]([O-])c1ccc(Sc2cccc3cccnc23)c([N+](=O)[O-])c1,-17.5,19.4,-5.2,+,0.08,6.4
c1cncc(-c2nc(NCCCN3CCOCC3)c3c4c(sc3n2)CCC4)c1,16.0,-36.4,-4.3,+,-1,5.6
CCc1ccc2nc(SCC(=O)N3CC(=O)Nc4ccccc43)c(C#N)cc2c1,-20.4,-212.5,-1.4,+,2.04,-3.4
SMILES,Arbovirus inh,Insulin prom inh,RBBP9 inh,Autophagy HCS,Insulin prom up,PKD1 inh
S=C(Nc1ccc(Cl)cc1)c1nc2ccccc2[nH]1,-16.1,·,-4.2,i,0.83,2.0
N=c1c2c(-c3ccccc3)c(-c3ccccc3)n(Cc3ccccc3)c2ncn1CCO,-31.0,-58.3,-3.6,+,0.26,-15.4
CCCNCC1C(Oc2ccc(Cl)cc2Cl)C(=O)N1c1cccc(C)c1C (stereo not given),-40.9,-208.3,-13.6,+,-1.51,-6.1
COc1ccc(CN2C3CCCC2CC(NC(=O)/C=C/c2ccccc2)C3)cc1 (stereo not given),-12.5,0.0,-4.9,+,0.21,-1.7
Cc1cc(C)n(-c2nc(-n3nc(C)cc3C)c3c4c(sc3n2)COC(C)(C)C4)n1,-0.3,-13.3,0.2,i,-0.32,-39.3
O=C(Nc1cccs1)Nc1ccc(Br)cc1F,17.1,70.4*,-6.4,i,0.91,-16.5
COc1ccc2c(c1)c1nc3ccccc3nc1n2CC(=O)OC(C)C,-12.0,-22.2,1.6,+,·,-5.8
O=C(CNCC1CCCO1)Nc1ccc([N+](=O)[O-])cc1C(=O)Nc1ccccc1F (stereo not given),5.1,·,-0.1,i,-1.35,2.1
COc1ccc(CNC(=O)C(C)NS(=O)(=O)c2ccc(C)cc2)cc1 (stereo not given),1.1,·,-2.6,i,-0.11,-3.4
COc1cccc(C(=O)/C=C/Nc2cc(C)ccc2O)c1,11.2,-24.2,4.7,+,0.75,-15.6
Cc1c(N=C2N=C(NC(=O)Nc3ccc(Cl)cc3)c3ccccc32)c(=O)n(-c2ccccc2)n1C,-17.8,·,-1.0,+,0.04,-8.3
O=C(NCCCO)Nc1ccc2nc(-c3ccco3)c(-c3ccco3)nc2c1,33.4*,-7.4,8.0,i,0.17,2.2
COc1cccc(NC(=O)c2cc([N+](=O)[O-])ccc2NC(=O)CNCC2CCCO2)c1 (stereo not given),-3.5,-61.9,-2.4,+,-0.47,-2.0
N#Cc1c(C(F)(F)F)cc(-c2cccc(Cl)c2)[nH]c1=O,42.4*,·,-0.4,i,0.69,-16.1
Cc1cc(C)n2[nH]c(=O)c(N=Nc3cccc(Cl)c3)c2n1,-9.7,36.7,7.1,i,0,1.2
COc1ccc(OC)c(CN2C(=O)c3ccccc3C2C(=O)NCc2cccnc2)c1 (stereo not given),2.6,40.0,-10.3,i,0.27,4.5
N#Cc1ccsc1NC(=O)COc1ccc(-c2nnco2)cc1,1.0,65.2*,8.3,i,0.17,-10.7
O=c1[nH]n2c(=O)c3c([nH]c2c1N=Nc1cccc(Cl)c1)CCCC3,39.6*,5.6,-1.8,i,·,-0.3
COc1cccc(C2(c3cccc(OC)c3)CC2C(=O)Nc2cccc3ccccc23)c1 (stereo not given),0.6,·,-4.5,i,0.4,-1.3
Cc1c(Br)cc(C(=O)OC2CCN(C)CC2)c(C)c1C,-19.1,2.7,-6.3,+,-1.49,3.3
N#Cc1sc2nc(-c3ccccc3)cc(C(F)(F)F)c2c1N,4.6,-100.0,-8.2,+,·,-0.6
CCOc1ccc(CN(C(=O)c2oc3ccccc3c2C)C2CCS(=O)(=O)C2)cc1 (stereo not given),-9.6,38.2,-0.6,i,1.01,-0.5
Cn1cc(/C=C(\C#N)C(=O)Nc2cccc([N+](=O)[O-])c2)c2ccccc21,2.1,-135.0,-7.9,+,·,-12.0
Nc1nc(COc2ccc(F)cc2)nc(N2CCCCC2)n1,-1.2,·,2.9,i,-0.75,-0.3
O=c1c(/C=N/Nc2ccccc2)c(Sc2nnnn2-c2ccccc2)nc2ccccn12,-32.9,1.8,-4.4,+,·,10.5
Cc1cccc(-n2c(N)c(-c3nc4ccccc4n3C)c3nc4ccccc4nc32)c1,5.6,-54.8,0.5,+,0.22,5.5
